Compound activity from PubChem BioAssay.
TAAR1 antagonist: human TAAR1 antagonists, primary screen, Fluo-8 calcium fluorescence, CHO RD-HGA16 cells; inhibition, % at 3 µM; 1.5% of 360,000 active; Trace amine-associated receptor 1 (Homo sapiens), Q96RJ0; antagonist;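 active = inhibition above a per-plate cutoff, the mean inhibition of test compounds on that plate plus 3 SD, cut at about 49% in these data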;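 note: 0% = DMSO plus EC80 beta-PEA response and 100% = DMSO alone without agonist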
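System: RD-HGA16 CHO cells with stable hTAAR1 and Gα16 | Probe or stimulus: EC80 β-phenethylamine stimulus | Dosing: 3 µM, single point | Times: Dye loading 75 min at 37 °C, then 30 min room temperature | Measured by: Fluo-8 calcium-sensitive fluorescence | Read-out basis: % inhibition of agonist calcium response | Replicates: n of 1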
OX1R antag-1: OX1R (HCRTR1) antagonists, primary screen, fluorescence, CHO/OX1R cells, Fluo-8 calcium, orexin A. Fluo-8 calcium fluorescence. inhibition, % at 5 µM. 0.43% of 330,000 active. AID 434989, 2010;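 active = inhibition above its plate's threshold, mean inhibition of all tested compounds on the plate plus 3 SD, cut at about 37% in these data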;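 note: 0% = orexin A challenge wells and 100% = SB-334867-A antagonist wells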
CHO parental Ca: ATP-evoked calcium signal inhibitors, parental CHO, primary screen, counter-screen for OX1R antagonist project, cell-based, fluorescence, Fluo-8 calcium dye. parental CHO-K1, ATP-induced calcium, Fluo-8 fluorescence. inhibition, % at 5.6 µM. 0.63% of 330,000 active. AID 463079, 2010;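 active = inhibition above that plate's mean sample inhibition plus 3 SD, cut at about 26% in these data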;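 note: 0% = ATP-challenged DMSO wells and 100% = DMSO wells without ATP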
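material = parental CHO cells | also added = ATP as calcium-mobilizing challenge | dosing = single point at 5.6 µM | detection = intracellular calcium via Fluo-8 no-wash fluorescent dye | read-out = % inhibition | benchmarks = low control ATP plus DMSO, high control DMSO only | repeats = one well per compound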
OX1R antag-2: antagonists of human orexin 1 receptor (OX1R) | inhibition, % at 6.6 µM | 1.8% of 330,000 active | OX1R-expressing cells, FRET antagonist read-out | Orexin/Hypocretin receptor type 1 (Homo sapiens), O43613; in the data active = inhibition mostly above about 38%, no sharp cut-off; inactive = mostly below about 40%;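 note: 0% = agonist challenge alone and 100% = reference antagonist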
GPR7 antagonist: GPR7 receptor antagonists, primary screen, cell-based, fluorescence, single concentration; Neuropeptides B/W receptor type 1 (Homo sapiens), P48145; GPR7-expressing cells, fluorescence antagonist assay; inhibition, % at 4.4 µM; 1.1% of 290,000 active; AID 1861, 2009; in the data active = inhibition above about 16%, passing the limit was not always enough;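 note: cells stimulated with the agonist NPW; 0% = agonist with vehicle and 100% = vehicle without agonist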
Target sequence (P48145 whole entry, looked up): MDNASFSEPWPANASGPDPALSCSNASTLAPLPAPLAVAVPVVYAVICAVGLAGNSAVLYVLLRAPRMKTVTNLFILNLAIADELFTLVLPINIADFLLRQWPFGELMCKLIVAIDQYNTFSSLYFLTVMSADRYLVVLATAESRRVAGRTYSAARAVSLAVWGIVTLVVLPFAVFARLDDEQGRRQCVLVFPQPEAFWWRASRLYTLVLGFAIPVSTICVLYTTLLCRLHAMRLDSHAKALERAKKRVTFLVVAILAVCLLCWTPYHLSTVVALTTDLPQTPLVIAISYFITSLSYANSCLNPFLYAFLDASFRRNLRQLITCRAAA
TAAR1 agonist: human TAAR1 agonists, primary screen, Fluo-8 calcium fluorescence, CHO RD-HGA16 cells. AID 624467, 2012. Trace amine-associated receptor 1 (Homo sapiens), Q96RJ0. vehicle wells 0%, saturating PEA agonist 100%. activation, % at 3 µM. 0.99% of 360,000 active;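 active = activation above the mean activation of all test compounds in the run plus 3 SD, cut at about 38% in these data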
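System: CHO-derived RD-HGA16 cells with stable Gα16 and human TAAR1. Times: 17-24 h plating, Fluo-8 75 min 37 °C, 30 min RT. Measured by: calcium-sensitive Fluo-8 signal, excitation 470-495, emission 515-575 nm. Read-out basis: % activation relative to PEA EC100 response. Control set: DMSO and PEA EC100. Repeats: no replicates (n 1).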
GPR7 antag conf: GPR7 receptor antagonists, confirmation, cell-based, fluorescence, single concentration. shares compounds with GPR7 antagonist. GPR7-expressing cells, calcium fluorescence antagonist mode. inhibition, % at 4.4 µM. 52% of 2,400 active; in the data active = inhibition above about 24%;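 note: stimulated with the GPR7 agonist NPW; 0% = agonist plus vehicle and 100% = vehicle alone without agonist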
MCHR1 antagonist: MCHR1 antagonists in cells, counter-screen for GPR7 antagonist project, cell-based, fluorescence, human. MCHR1-expressing cells, fluorescence antagonist assay. AID 2148, 2009. shares compounds with GPR7 antagonist. inhibition, % at 4.4 µM. 62% of 2,400 active; in the data active = inhibition above about 22%;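 note: 0% = vehicle with agonist and 100% = vehicle without agonist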
Starred values were filed as active, the others as inactive; x = no result shown. Shown are actives, neighbours in structure and some others; about 4.6% of the full set was active somewhere.

SMILES	TAAR1 antagonist	OX1R antag-1	CHO parental Ca	OX1R antag-2	GPR7 antagonist	TAAR1 agonist	GPR7 antag conf	MCHR1 antagonist
Cc1ccc(CC(=O)Nc2ccncc2)cc1	12	-3	22	12	33*	6	2	40*
Cc1[nH]c2ccccc2c1C(=O)C(=O)N1CCN(c2cccc(Cl)c2)CC1	-26	-14	-23	20	26	6	x	x
CCCCc1c(-c2cccc(F)c2)ncn1CCc1ccccc1OC	34	x	x	x	x	19	x	x
Cc1ccc(N(CC(O)Cn2c3ccccc3c3ccccc32)S(C)(=O)=O)c(C)c1 (centres undefined)	23	-9	-8	5	-1	11	x	x
C=CC[C@@H](CC(=O)N(CCO)Cc1ccccc1)C(=O)N[C@H](COC(=O)[C@H](CC=C)CC(=O)OC(C)(C)C)Cc1c[nH]c2ccccc12	42	-19	-12	1	x	7	x	x
CC(C(=O)Nc1nccs1)c1ccc([N+](=O)[O-])cc1 (centres undefined)	9	-8	1	20	37*	33	18	10
CCN(CC)c1ccc2cc(-c3nc4ccccc4[nH]3)c(=O)oc2c1	x	113*	80*	81*	28*	x	81*	89*
COC(=O)[C@@]12C[C@@H](CC(=O)N3CCCC3)C(=O)N(Cc3ccco3)C1=CCC(C)(C)C2	-1	x	x	x	x	1	x	x
COc1ccc(Nc2nnc(-c3ccc(C(N)=O)cc3)c3ccccc23)cc1	3	-16	-12	20	34*	1	5	15
CC(C)=NOCC(=O)Nn1c(COc2c(C)cccc2C)nc2ccccc2c1=O	6	-33	-13	5	26*	4	-16	-3
N#CCCn1cc(C=C(C#N)C#N)c(-c2ccc(Cl)cc2)n1	-13	-8	-3	30	32*	0	12	2
CCOC(=O)N(C)[C@H]1C[C@H]2c3[nH]c4c(-c5ccccc5)cccc4c3CCN2C(=O)[C@H]1[C@H](C)O	13	x	x	x	x	3	x	x
O=C(Nc1cccc(OC(F)(F)F)c1)C1Cc2c(-c3cccc(F)c3)ccnc2O1 (centres undefined)	-8	x	x	x	x	1	x	x
CC1(Cc2ccc(F)c(Cl)c2)C(=O)Nc2c(Cl)cccc21 (centres undefined)	18	x	x	x	x	5	x	x
Cc1ccc(NC2SC(=O)N(Cc3cccc(C(=O)O)c3)C2=O)cc1 (centres undefined)	-8	14	2	8	29*	4	4	-4
CC(C)N(C)c1ncnc2c1ncn2[C@H]1CN(Cc2cccs2)C[C@@H](CO)O1	-6	x	x	x	x	1	x	x
CCOC(=O)CSc1nc2c(sc(=S)n2Cc2ccco2)c(=O)n1-c1ccccc1	7	-17	-24	18	22*	7	17	45*
CC(C)(C)OC(=O)N1CCC(c2c(C(=O)NCC3CCN(C4CCCC4)C3)cnn2-c2ccccc2Cl)CC1 (centres undefined)	7	-34	-13	-4	44*	16	49*	23*
COc1cccc(NC(=O)Nc2nc(-c3ccc(OC)c(OC)c3)cs2)c1	82*	73*	71*	71*	74*	28	92*	93*
CCN1C(=O)C(CC(=O)Nc2ccc(F)cc2)N(CCCN2CCN(c3ccc(F)cc3)CC2)C1=S (centres undefined)	53*	-7	-3	9	33*	30	29*	62*
Nc1ccccc1-c1nc2ccccc2c(=O)o1	-14	-2	-4	15	49*	0	8	18
